# According to ChEMBL document CHEMBL2407075, “Sulphonamido-quinoxalines: search for anticancer agent” (Eur J Med Chem, 2013):
# What was measured:
# Assay type in all cases: functional
# [1] = test system: PC-3; experiment: Growth inhibition of human PC3 cells after 48 hrs by sulforhodamine B assay; settings: PC-3, 48 h; for CC50: read-out: LC50 (the source's name)
# How it was run: (§1)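 Adherent cells in RPMI 1640 with 5% FBS and 2 mM L-glutamine were plated at 5000–40,000 cells/well and grown 24 h. Five concentrations (0.01–100 µM, DMSO stock) were added for 48 h at 37 °C. Cells were fixed with cold TCA (10% final) and stained with SRB, read at 515 nm. GI50 came from log concentration–growth curves against time-zero and control plates.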
# [2] = test system: MDA-MB-435; experiment: Growth inhibition of human MDA-MB-435 cells assessed as cell growth at 10^-4 M after 48 hrs by sulforhodamine B assay; settings: MDA-MB-435, 48 h, read-out: Activity
# [3] = test system: HL-60(TB); experiment: Growth inhibition of human HL-60(TB) cells assessed as cell growth at 10^-5 M after 48 hrs by sulforhodamine B assay; settings: HL-60, 48 h, read-out: Activity
# How it was run: (§2)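 HL-60(TB) suspension cells were treated 48 h at 37 °C within the five-dose series (0.01–100 µM), fixed with 16% final TCA and SRB-stained, read at 515 nm. Percentage growth at each concentration = (Ti−Tz)/(C−Tz)×100, or (Ti−Tz)/Tz×100 when Ti<Tz, with time-zero (Tz) and untreated control (C) plates.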
# [4] = test system: UO-31; experiment: Growth inhibition of human UO31 cells assessed as cell growth at 10^-7 M after 48 hrs by sulforhodamine B assay; settings: UO-31, 48 h, read-out: Activity
# [5] = test system: SW-620; experiment: Growth inhibition of human SW620 cells assessed as cell growth at 10^-7 M after 48 hrs by sulforhodamine B assay; settings: SW-620, 48 h, read-out: Activity
# [6] = test system: SNB-19; experiment: Growth inhibition of human SNB19 cells assessed as cell growth at 10^-8 M after 48 hrs by sulforhodamine B assay; settings: SNB-19, 48 h, read-out: Activity
# [7] = test system: PC-3; experiment: Growth inhibition of human PC3 cells assessed as cell growth at 10^-5 M after 48 hrs by sulforhodamine B assay; settings: PC-3, 48 h, read-out: Activity
# [8] = test system: MDA-MB-435; experiment: Growth inhibition of human MDA-MB-435 cells after 48 hrs by sulforhodamine B assay; settings: MDA-MB-435, 48 h, read-out: LC50 (the source's name); how it was run: as §1
# [9] = test system: HL-60(TB); experiment: Growth inhibition of human HL-60(TB) cells assessed as cell growth at 10^-8 M after 48 hrs by sulforhodamine B assay; settings: HL-60, 48 h, read-out: Activity; how it was run: as §2
# [10] = test system: SK-MEL-5; experiment: Growth inhibition of human SK-MEL-5 cells assessed as cell growth at 10^-8 M after 48 hrs by sulforhodamine B assay; settings: SK-MEL-5, 48 h, read-out: Activity
# [11] = test system: K562; experiment: Growth inhibition of human K562 cells after 48 hrs by sulforhodamine B assay; settings: K562, 48 h; for CC50: read-out: LC50 (the source's name)
# How it was run: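 Five-dose NCI 60 screen at 0.01, 0.1, 1, 10 and 100 µM, 48 h exposure after 24 h preincubation, in RPMI 1640 with 5% FBS and 2 mM glutamine. Fixed with TCA (10% final for adherent cells, 16% for suspension cells), stained with SRB, A515 read. Percent growth uses time-zero (Tz), control and treated plates. GI50, TGI and LC50 are read from the dose-response curves.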
# [12] = test system: BT-549; experiment: Growth inhibition of human BT549 cells assessed as cell growth at 10^-6 M after 48 hrs by sulforhodamine B assay; settings: BT-549, 48 h, read-out: Activity
# How it was run: (§3)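 Five-dose NCI-60 run (0.01, 0.1, 1, 10 and 100 µM, as 10-fold dilutions from a DMSO stock made at 400× the top final level). Cells were grown in RPMI 1640 with 5% FBS and 2 mM glutamine and plated for 24 h. They were then exposed for 48 h at 37 °C and 5% CO2. TCA fixation was followed by SRB staining with A515 read-out. Percent growth was taken relative to time-zero and control plates.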
# [13] = test system: UACC-62; experiment: Growth inhibition of human UACC62 cells after 48 hrs by sulforhodamine B assay; settings: UACC-62, 48 h, read-out: LC50 (the source's name)
# [14] = test system: LOX IMVI; experiment: Growth inhibition of human LOXIMVI cells assessed as cell growth at 10^-4 M after 48 hrs by sulforhodamine B assay; settings: read-out: Activity
# [15] = test system: RPMI-8226; experiment: Growth inhibition of human RPMI8226 cells assessed as cell growth at 10^-8 M after 48 hrs by sulforhodamine B assay; settings: RPMI-8226, 48 h, read-out: Activity
# [16] = test system: COLO 205; experiment: Growth inhibition of human COLO205 cells after 48 hrs by sulforhodamine B assay; settings: COLO 205, 48 h, read-out: LC50 (the source's name); how it was run: as §1
# [17] = test system: MOLT-4; experiment: Growth inhibition of human MOLT4 cells assessed as cell growth at 10^-5 M after 48 hrs by sulforhodamine B assay; settings: MOLT-4, 48 h, read-out: Activity
# [18] = test system: OVCAR-8; experiment: Growth inhibition of human OVCAR8 cells assessed as cell growth at 10^-6 M after 48 hrs by sulforhodamine B assay; settings: OVCAR-8, 48 h, read-out: Activity
# [19] = test system: A498; experiment: Growth inhibition of human A498 cells assessed as cell growth at 10^-7 M after 48 hrs by sulforhodamine B assay; settings: A498, 48 h, read-out: Activity; how it was run: as §3
# [20] = test system: MCF7; experiment: Growth inhibition of human MCF7 cells assessed as cell growth at 10^-8 M after 48 hrs by sulforhodamine B assay; settings: MCF7, 48 h, read-out: Activity
# [21] = test system: HCT-15; experiment: Growth inhibition of human HCT15 cells assessed as cell growth at 10^-4 M after 48 hrs by sulforhodamine B assay; settings: HCT-15, 48 h, read-out: Activity
# How it was run: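 Five-dose screen at NCI. Cells in RPMI 1640 with 5% FBS and 2 mM L-glutamine, seeded at 5000–40,000 cells/well and grown 24 h at 37 °C, 5% CO2 before dosing, with time-zero plates TCA-fixed. Drug diluted from DMSO stock to 0.01, 0.1, 1, 10 and 100 µM final, 48 h. Cells fixed with cold TCA (10% final), stained with 0.4% SRB and read at 515 nm. Percent growth from Tz, control and test absorbances; GI50, TGI and LC50 from dose-response curves.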
# [22] = test system: ACHN; experiment: Growth inhibition of human ACHN cells assessed as cell growth at 10^-4 M after 48 hrs by sulforhodamine B assay; settings: read-out: Activity; how it was run: as §3
# [23] = test system: SK-OV-3; experiment: Growth inhibition of human SKOV3 cells assessed as cell growth at 10^-7 M after 48 hrs by sulforhodamine B assay; settings: SK-OV-3, 48 h, read-out: Activity
# [24] = test system: SN12C; experiment: Growth inhibition of human SN12C cells assessed as cell growth at 10^-7 M after 48 hrs by sulforhodamine B assay; settings: read-out: Activity
# [25] = test system: TK-10; experiment: Growth inhibition of human TK10 cells assessed as cell growth at 10^-4 M after 48 hrs by sulforhodamine B assay; settings: TK-10, 48 h, read-out: Activity
# [26] = test system: RPMI-8226; experiment: Growth inhibition of human RPMI8226 cells assessed as cell growth at 10^-6 M after 48 hrs by sulforhodamine B assay; settings: RPMI-8226, 48 h, read-out: Activity
SMILES,GI50 [1],CC50 [1],growth at 100 µM [2],growth at 10 µM [3],growth at 0.1 µM [4],growth at 0.1 µM [5],growth at 0.01 µM [6],growth at 10 µM [7],CC50 [8],growth at 0.01 µM [9],growth at 0.01 µM [10],TGI [11],CC50 [11],growth at 1 µM [12],CC50 [13],growth at 100 µM [14],growth at 0.01 µM [15],CC50 [16],growth at 10 µM [17],growth at 1 µM [18],other results
O=S(=O)(Nc1ccc(Cl)cc1)c1ccc2nc(-c3ccccc3)c(-c3ccccc3)nc2c1,1.47 µM,> 100 µM,76%,-32%,89%,91%,100%,-12%,> 100 µM,97%,95%,> 100 µM,> 100 µM,78%,> 100 µM,66%,103%,> 100 µM,-39%,92%,growth at 0.1 µM [19]: 76%; growth at 0.01 µM [20]: 95%; growth at 100 µM [21]: 68%; growth at 100 µM [22]: 76%; growth at 0.1 µM [23]: 99%; growth at 0.1 µM [24]: 96%; growth at 100 µM [25]: 86%; growth at 1 µM [26]: 68%
O=S(=O)(Nc1ccccn1)c1ccc2nc(-c3ccccc3)c(-c3ccccc3)nc2c1,1.39 µM,> 100 µM,76%,-30%,88%,102%,100%,-12%,> 100 µM,98%,95%,> 100 µM,> 100 µM,71%,> 100 µM,57%,108%,100 µM,-29%,85%,GI50 [11]: 2.72 µM; growth at 0.1 µM [19]: 87%; growth at 0.01 µM [20]: 95%; growth at 100 µM [21]: 63%; growth at 100 µM [22]: 62%; growth at 0.1 µM [23]: 98%; growth at 0.1 µM [24]: 93%; growth at 100 µM [25]: 54%; growth at 1 µM [26]: 55%
